ChEMBL document CHEMBL1124657, “Retinobenzoic acids. 2. Structure-activity relationships of chalcone-4-carboxylic acids and flavone-4'-carboxylic acids” (1989)
Active and inactive are the calls of the source. The calls are words filed in the database; no cut-off is given here.

Key:
[1] = tested on: HL-60; test: Activity relative to retinoic acid in differentiating promyelocytic leukemic HL-60 cells; type: functional, Homo sapiens
[2] = tested on: HL-60; test: Differentiation inducing activity towards human promyelocytic leukemia cell line HL-60 assayed by nitroblue tetrazolium reduction; type: functional; conditions: read-out: ED50 (the source's name)
Summary of the method: (§1)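 HL-60 cells in RPMI1640 with 5% FCS at 37 °C, 5% CO₂; seeded about 8 × 10⁴ cells/mL and exposed 4 days to compounds from 0.2 mM ethanol stock (final ethanol below 0.5%; ethanol-only controls). Retinoic acid run concurrently. NBT reduction: 20 min at 37 °C with 0.2% NBT and TPA 200 ng/mL in PBS/medium. Formazan-positive cells counted among at least 200 cells. Wright-Giemsa morphology also scored. Five orders of concentration covered, at least three repeats. ED50 taken from NBT data.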

[3] = tested on: HL-60; test: Differentiation inducing activity towards human promyelocytic leukemia cell line HL-60 by nitroblue tetrazolium reduction assay;IA is inactive; type: functional, cell-based; summary of the method: as §1
[4] = tested on: HL-60; test: Differentiation inducing activity towards human promyelocytic leukemia cell line HL-60 by nitroblue tetrazolium reduction assay;IA is Inactive; type: functional, cell-based; summary of the method: as §1
[5] = tested on: HL-60; test: Differentiation inducing activity towards human promyelocytic leukemia cell line HL-60 by nitroblue tetrazolium reduction assay; IA is Inactive; type: functional, cell-based; summary of the method: as §1

| SMILES | EC50 [2] [nM] | Relative activity [1] | ED50 [3] | ED50 [4] | ED50 [5] |
| --- | --- | --- | --- | --- | --- |
| COc1c(-c2ccc(C(=O)O)cc2)oc2cc3c(cc2c1=O)C(C)(C)CCC3(C)C | > 1000 | < 0.0001 |  |  |  |
| O=C(O)c1ccc(-c2cc(=O)c3ccccc3o2)cc1 |  |  | inactive |  |  |
| CC1(C)CCC(C)(C)c2cc(C(=O)/C=C/c3ccc(C(=O)O)cc3)c(O)cc21 | 0.15 | 1.4 |  |  |  |
| CC1(C)CCC(C)(C)c2cc(/C(O)=C/C(=O)c3ccc(C(=O)O)cc3)c(O)cc21 | 0.063 | 7.6 |  |  |  |
| Cc1ccc(/C=C/C(=O)c2ccc3c(c2)C(C)(C)CCC3(C)C)cc1 |  |  |  | inactive |  |
| CC1(C)CCOc2cc3c(=O)cc(-c4ccc(C(=O)O)cc4)oc3cc21 | 250 | 0.017 |  |  |  |
| CC1=C(/C=C/C(C)=C/C=C/C(C)=C/C(=O)O)C(C)(C)CCC1 [TRETINOIN] | 2.4 | 1 |  |  |  |
| O=C(O)c1ccc(C(=O)/C=C(\O)c2ccccc2O)cc1 |  |  |  |  | inactive |
| COC(=O)c1ccc(-c2cc(=O)c3cc4c(cc3o2)C(C)(C)CCC4(C)C)cc1 | 0.48 | 8.5 |  |  |  |
| CCCCOC(=O)c1ccc(/C=C/C(=O)c2ccc3c(c2)C(C)(C)CCC3(C)C)cc1 | 27 | 0.063 |  |  |  |
| CC1(C)CCC(C)(C)c2cc3c(=O)c(O)c(-c4ccc(C(=O)O)cc4)oc3cc21 | 1.2 | 1.25 |  |  |  |
| CC1(C)CCC(C)(C)c2cc(C(=O)/C=C/c3ccc(C(=O)O)c(O)c3)ccc21 | 1.7 | 0.88 |  |  |  |
| COc1ccc(C(=O)/C=C/c2ccc(C(=O)O)cc2)cc1OC |  |  |  |  | inactive |
| CC1(C)CCC(C)(C)c2cc(C(=O)/C=C/c3cccc(C(=O)O)c3)ccc21 | > 1000 | < 0.0001 |  |  |  |
| O=C(O)c1ccc(/C=C/C(=O)c2ccccc2)cc1 |  |  |  |  | inactive |
| CC1(C)CCC(C)(C)c2cc3c(=O)cc(-c4ccc(C(=O)O)cc4)oc3cc21 | 0.046 | 27.4 |  |  |  |

Second part, led by results:

| EC50 [2] [nM] | SMILES | Relative activity [1] | ED50 [3] | ED50 [4] | ED50 [5] |
| --- | --- | --- | --- | --- | --- |
| 0.64 | CC1(C)CCC(C)(C)c2cc(C(=O)/C=C/c3ccc(C(=O)O)cc3)ccc21 | 2.8 |  |  |  |
| 0.82 | CC(C)c1ccc(C(=O)/C=C/c2ccc(C(=O)O)cc2)cc1C(C)C | 1.8 |  |  |  |
| > 1000 | CC(C)(C)c1ccc(O)c(/C(O)=C/C(=O)c2ccc(C(=O)O)cc2)c1 | < 0.0001 |  |  |  |
| 170 | CCc1ccc(C(=O)/C=C/c2ccc(C(=O)O)cc2)cc1CC | 0.0083 |  |  |  |
| > 1000 | CC1(C)CCOc2ccc(C(=O)/C=C/c3ccc(C(=O)O)cc3)cc21 | < 0.0001 |  |  |  |
| 480 | CC(C)(C)c1ccc2c(=O)cc(-c3ccc(C(=O)O)cc3)oc2c1 | 0.0058 |  |  |  |
| 3.3 | CC1(C)CCC(C)(C)c2cc(C(=O)/C=C/c3ccc(C(=O)Cl)cc3)ccc21 | 0.52 |  |  |  |
| 0.54 | Cc1cc2c(cc1C(=O)/C=C/c1ccc(C(=O)O)cc1)C(C)(C)CCC2(C)C | 2.1 |  |  |  |
| > 1000 | CC1(C)CCSc2ccc(C(=O)/C=C/c3ccc(C(=O)O)cc3)cc21 | < 0.0001 |  |  |  |
| 160 | CC(C)(C)c1cccc(C(=O)/C=C/c2ccc(C(=O)O)cc2)c1 | 0.0081 |  |  |  |
| 3.9 | COc1cc2c(cc1C(=O)/C=C/c1ccc(C(=O)O)cc1)C(C)(C)CCC2(C)C | 0.35 |  |  |  |
| 560 | CC(C)(C)c1ccc(/C(O)=C/C(=O)c2ccc(C(=O)O)cc2)c(O)c1 | 0.0023 |  |  |  |
| 690 | CC1(C)CCOc2c(C(=O)/C=C/c3ccc(C(=O)O)cc3)cccc21 | 0.0077 |  |  |  |
| > 1000 | CC1(C)CCC(C)(C)c2cc(C(=O)/C=C/c3ccc(C(N)=O)cc3)ccc21 | < 0.0001 |  |  |  |
| 30 | COC(=O)c1ccc(/C=C/C(=O)c2ccc3c(c2)C(C)(C)CCC3(C)C)cc1 | 0.043 |  |  |  |
| > 1000 | CC(C)(C)c1ccc2oc(-c3ccc(C(=O)O)cc3)cc(=O)c2c1 | < 0.0001 |  |  |  |
| 0.21 | CC(C)(C)c1cc(C(=O)/C=C/c2ccc(C(=O)O)cc2)cc(C(C)(C)C)c1 | 6.4 |  |  |  |
| 45 | CC(C)(C)c1ccc(C(C)(C)C)c(C(=O)/C=C/c2ccc(C(=O)O)cc2)c1 | 0.021 |  |  |  |
| 28 | CC(C)(C)c1ccc(C(=O)/C=C/c2ccc(C(=O)O)cc2)cc1 | 0.039 |  |  |  |
